Results taken from ChEMBL document CHEMBL1131183, “New 1alpha,25-dihydroxy-19-norvitamin D3 compounds of high biological activity: synthesis and biological evaluation of 2-hydroxymethyl, 2-methyl, and 2-methylene analogues” (1998).
Where “and” joins values, the source holds several entries; their conditions need not be identical. Equal entries are not always repeated.

Species on record: Rattus norvegicus
Assay: Bone calcium mobilization measured in vitamin D-deficient rats on a low-calcium diet(130)
Format: functional, organism-based
Details: not given
Outline: (§1)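 Weanling male rats kept on 0.47% Ca diet 1 week, then 0.02% Ca diet 3 weeks; dosed ip daily for 7 days (130 or 260 pmol) in 0.1 mL propylene glycol/ethanol 95:5 during last week; vehicle controls. Serum Ca measured 24 h after last dose by atomic absorption with 0.1% LaCl3; rise in serum Ca taken as bone mobilization. ≥6 rats/group, mean ± SEM, Student's t-test.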

Row | Structure (SMILES) | Serum Ca2+
1 | C=C1[C@H](O)CC(=C/C=C2\CCC[C@]3(C)[C@@H]([C@H](C)CCCC(C)(C)O)CC[C@@H]23)C[C@H]1O | 9.9
2 | CC1[C@H](O)CC(=C/C=C2\CCC[C@]3(C)[C@@H]([C@H](C)CCCC(C)(C)O)CC[C@@H]23)C[C@H]1O (stereo partly specified) [listing 1 of 3 here] | 4.1 and 4.8
3 | CC1[C@H](O)CC(=C/C=C2\CCC[C@]3(C)[C@@H]([C@@H](C)CCCC(C)(C)O)CC[C@@H]23)C[C@H]1O (stereo partly specified) [listing 1 of 3 here] | 8.3 and 4.4
4 | C=C1[C@H](O)CC(=C/C=C2\CCC[C@]3(C)[C@@H]([C@@H](C)CCCC(C)(C)O)CC[C@@H]23)C[C@H]1O [DP001] | 13.8
5 | C[C@@H](CCCC(C)(C)O)[C@H]1CC[C@H]2/C(=C/C=C3C[C@@H](O)C(CO)[C@H](O)C3)CCC[C@]12C (stereo partly specified) [listing 1 of 3 here] | 3.6 and 4

Species on record: Rattus norvegicus
Assay: Support of intestinal calcium transport measured in vitamin D-deficient rats on a low-calcium diet(130)
Format: functional
Details: not given
Outline: (§2)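 Vitamin D-deficient weanling male rats, 0.47% Ca diet 1 week then 0.02% Ca diet 3 weeks, given 130 or 260 pmol ip daily for 7 days in 0.1 mL propylene glycol/ethanol 95:5; vehicle controls. Killed 24 h after last dose; everted sac of proximal 10 cm intestine, Ca by atomic absorption, expressed as serosal/mucosal ratio. ≥6 rats/group, mean ± SEM, t-test.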

Row | Structure (SMILES) | Ca2+ transport S/M
6 | CC1[C@H](O)CC(=C/C=C2\CCC[C@]3(C)[C@@H]([C@H](C)CCCC(C)(C)O)CC[C@@H]23)C[C@H]1O (stereo partly specified) [listing 2 of 3 here] | 4.4
7 | CC1[C@H](O)CC(=C/C=C2\CCC[C@]3(C)[C@@H]([C@@H](C)CCCC(C)(C)O)CC[C@@H]23)C[C@H]1O (stereo partly specified) [listing 2 of 3 here] | 12.9
8 | C=C1[C@H](O)CC(=C/C=C2\CCC[C@]3(C)[C@@H]([C@H](C)CCCC(C)(C)O)CC[C@@H]23)C[C@H]1O | 5.3
9 | C[C@@H](CCCC(C)(C)O)[C@H]1CC[C@H]2/C(=C/C=C3C[C@@H](O)C(CO)[C@H](O)C3)CCC[C@]12C (stereo partly specified) [listing 2 of 3 here] | 5
10 | CC1[C@H](O)CC(=C/C=C2\CCC[C@]3(C)[C@@H]([C@@H](C)CCCC(C)(C)O)CC[C@@H]23)C[C@H]1O (stereo partly specified) [listing 3 of 3 here] | 2.9
11 | CC1[C@H](O)CC(=C/C=C2\CCC[C@]3(C)[C@@H]([C@H](C)CCCC(C)(C)O)CC[C@@H]23)C[C@H]1O (stereo partly specified) [listing 3 of 3 here] | 4.3
12 | C=C1[C@H](O)CC(=C/C=C2\CCC[C@]3(C)[C@@H]([C@@H](C)CCCC(C)(C)O)CC[C@@H]23)C[C@H]1O [DP001] | 5.8
13 | C[C@@H](CCCC(C)(C)O)[C@H]1CC[C@H]2/C(=C/C=C3C[C@@H](O)C(CO)[C@H](O)C3)CCC[C@]12C (stereo partly specified) [listing 3 of 3 here] | 3.5

Molecular target: T1, Vitamin D3 receptor (Sus scrofa) (UniProt A3RGC1)
T1 sequence (whole entry): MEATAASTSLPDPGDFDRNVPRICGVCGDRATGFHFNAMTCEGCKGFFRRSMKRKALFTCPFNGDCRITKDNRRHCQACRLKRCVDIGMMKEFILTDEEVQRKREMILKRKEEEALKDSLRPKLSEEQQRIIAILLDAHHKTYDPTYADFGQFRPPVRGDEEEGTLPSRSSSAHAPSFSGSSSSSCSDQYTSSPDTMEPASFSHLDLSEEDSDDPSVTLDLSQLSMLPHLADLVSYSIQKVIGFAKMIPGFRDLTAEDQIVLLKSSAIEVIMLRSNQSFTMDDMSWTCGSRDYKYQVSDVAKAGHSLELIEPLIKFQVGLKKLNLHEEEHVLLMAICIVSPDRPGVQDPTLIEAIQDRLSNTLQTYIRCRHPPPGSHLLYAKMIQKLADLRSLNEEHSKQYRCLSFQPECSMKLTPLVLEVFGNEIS
Details: not given

Row | ED50 | Structure (SMILES)
14 | 0.12 nM | C=C1[C@H](O)CC(=C/C=C2\CCC[C@]3(C)[C@@H]([C@H](C)CCCC(C)(C)O)CC[C@@H]23)C[C@H]1O
15 | 0.4 nM and 0.5 nM | CC1[C@H](O)CC(=C/C=C2\CCC[C@]3(C)[C@@H]([C@@H](C)CCCC(C)(C)O)CC[C@@H]23)C[C@H]1O (stereo partly specified) [listing 1 of 3 here]
16 | 0.1 nM | C=C1[C@H](O)CC(=C/C=C2\CCC[C@]3(C)[C@@H]([C@@H](C)CCCC(C)(C)O)CC[C@@H]23)C[C@H]1O [DP001]

System: HL-60
Assay: Induced differentiation of human promyelocyte HL-60 cells into monocytes
Format: functional
Details: Homo sapiens, HL-60; read-out: ED50 (the source's name)

Row | EC50 | Structure (SMILES)
17 | 4.2 nM | C=C1[C@H](O)CC(=C/C=C2\CCC[C@]3(C)[C@@H]([C@H](C)CCCC(C)(C)O)CC[C@@H]23)C[C@H]1O
18 | 0.15 nM | C=C1[C@H](O)CC(=C/C=C2\CCC[C@]3(C)[C@@H]([C@@H](C)CCCC(C)(C)O)CC[C@@H]23)C[C@H]1O [DP001]
19 | 20 nM | C[C@H](CCCC(C)(C)O)[C@H]1CC[C@H]2/C(=C/C=C3C[C@@H](O)C(CO)[C@H](O)C3)CCC[C@]12C (stereo partly specified)

Same assay, conditions: read-out: ED50 (the source's name)

Row | Structure (SMILES) | EC50
20 | C[C@@H](CCCC(C)(C)O)[C@H]1CC[C@H]2/C(=C/C=C3C[C@@H](O)C(CO)[C@H](O)C3)CCC[C@]12C (stereo partly specified) [listing 2 of 3 here] | 2 nM
21 | C[C@@H](CCCC(C)(C)O)[C@H]1CC[C@H]2/C(=C/C=C3C[C@@H](O)C(CO)[C@H](O)C3)CCC[C@]12C (stereo partly specified) [listing 3 of 3 here] | 4.5 nM

Other lines, results leading:

Row | EC50 | Structure (SMILES)
22 | 8 nM | CC1[C@H](O)CC(=C/C=C2\CCC[C@]3(C)[C@@H]([C@H](C)CCCC(C)(C)O)CC[C@@H]23)C[C@H]1O (stereo partly specified) [listing 2 of 3 here]
23 | 0.07 nM | CC1[C@H](O)CC(=C/C=C2\CCC[C@]3(C)[C@@H]([C@@H](C)CCCC(C)(C)O)CC[C@@H]23)C[C@H]1O (stereo partly specified) [listing 2 of 3 here]
24 | 0.7 nM | CC1[C@H](O)CC(=C/C=C2\CCC[C@]3(C)[C@@H]([C@@H](C)CCCC(C)(C)O)CC[C@@H]23)C[C@H]1O (stereo partly specified) [listing 3 of 3 here]
25 | 0.08 nM | CC1[C@H](O)CC(=C/C=C2\CCC[C@]3(C)[C@@H]([C@H](C)CCCC(C)(C)O)CC[C@@H]23)C[C@H]1O (stereo partly specified) [listing 3 of 3 here]

Species on record: Rattus norvegicus
Assay: Support of intestinal calcium transport measured in vitamin D-deficient rats on a low-calcium diet(260)
Format: functional
Details: not given
Outline: as §2

Row | Structure (SMILES) | Ca2+ transport S/M
26 | CC1[C@H](O)CC(=C/C=C2\CCC[C@]3(C)[C@@H]([C@H](C)CCCC(C)(C)O)CC[C@@H]23)C[C@H]1O (stereo partly specified) [listing 2 of 3 here] | 3
27 | CC1[C@H](O)CC(=C/C=C2\CCC[C@]3(C)[C@@H]([C@@H](C)CCCC(C)(C)O)CC[C@@H]23)C[C@H]1O (stereo partly specified) [listing 2 of 3 here] | 8.4
28 | C=C1[C@H](O)CC(=C/C=C2\CCC[C@]3(C)[C@@H]([C@H](C)CCCC(C)(C)O)CC[C@@H]23)C[C@H]1O | 4.9
29 | C[C@@H](CCCC(C)(C)O)[C@H]1CC[C@H]2/C(=C/C=C3C[C@@H](O)C(CO)[C@H](O)C3)CCC[C@]12C (stereo partly specified) [listing 2 of 3 here] | 5.8
30 | CC1[C@H](O)CC(=C/C=C2\CCC[C@]3(C)[C@@H]([C@@H](C)CCCC(C)(C)O)CC[C@@H]23)C[C@H]1O (stereo partly specified) [listing 3 of 3 here] | 3.8
31 | CC1[C@H](O)CC(=C/C=C2\CCC[C@]3(C)[C@@H]([C@H](C)CCCC(C)(C)O)CC[C@@H]23)C[C@H]1O (stereo partly specified) [listing 3 of 3 here] | 5.3
32 | C=C1[C@H](O)CC(=C/C=C2\CCC[C@]3(C)[C@@H]([C@@H](C)CCCC(C)(C)O)CC[C@@H]23)C[C@H]1O [DP001] | 4.6
33 | C=C1/C(=C\C=C2/CCC[C@]3(C)[C@@H]([C@H](C)CCCC(C)(C)O)CC[C@@H]23)C[C@@H](O)C[C@@H]1O [CALCITRIOL] | 6.2 and 5.6 and 4.6 and 6.6
34 | C[C@@H](CCCC(C)(C)O)[C@H]1CC[C@H]2/C(=C/C=C3C[C@@H](O)C(CO)[C@H](O)C3)CCC[C@]12C (stereo partly specified) [listing 3 of 3 here] | 3.5

Species on record: Rattus norvegicus
Assay: Bone calcium mobilization measured in vitamin D-deficient rats on a low-calcium diet(260)
Format: functional, organism-based
Details: not given
Outline: as §1

Row | Structure (SMILES) | Serum Ca2+
35 | C=C1[C@H](O)CC(=C/C=C2\CCC[C@]3(C)[C@@H]([C@H](C)CCCC(C)(C)O)CC[C@@H]23)C[C@H]1O | 9.6
36 | CC1[C@H](O)CC(=C/C=C2\CCC[C@]3(C)[C@@H]([C@H](C)CCCC(C)(C)O)CC[C@@H]23)C[C@H]1O (stereo partly specified) [listing 1 of 3 here] | 3.8 and 5.8
37 | CC1[C@H](O)CC(=C/C=C2\CCC[C@]3(C)[C@@H]([C@@H](C)CCCC(C)(C)O)CC[C@@H]23)C[C@H]1O (stereo partly specified) [listing 1 of 3 here] | 10.3 and 4.4
38 | C=C1[C@H](O)CC(=C/C=C2\CCC[C@]3(C)[C@@H]([C@@H](C)CCCC(C)(C)O)CC[C@@H]23)C[C@H]1O [DP001] | 14.4
39 | C=C1/C(=C\C=C2/CCC[C@]3(C)[C@@H]([C@H](C)CCCC(C)(C)O)CC[C@@H]23)C[C@@H](O)C[C@@H]1O [CALCITRIOL] | 6.6 [middle of 4 runs]
40 | C[C@@H](CCCC(C)(C)O)[C@H]1CC[C@H]2/C(=C/C=C3C[C@@H](O)C(CO)[C@H](O)C3)CCC[C@]12C (stereo partly specified) [listing 1 of 3 here] | 3.5 and 3.9

Molecular target: T1, Vitamin D3 receptor (Sus scrofa)
Assay: Inhibition of 1-alpha,25-(OH)2D3 binding to porcine intestinal vitamin D receptor
Details: not given
Outline: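 Porcine intestinal nuclear extract, 0.1 mg protein (200 fmol binding activity) per tube, incubated with 10 000 cpm 1α,25-(OH)2[26,27-3H]D3 plus graded unlabelled standard or analogue in ethanol, 4 h room temperature with shaking. Bound label captured on hydroxyapatite, washed with TE/5% Triton, counted by scintillation. ED50 = concentration displacing 50% of label, from dose-response curves; triplicate on two occasions.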

Row | ED50 | Structure (SMILES)
41 | 0.09 nM | C=C1/C(=C\C=C2/CCC[C@]3(C)[C@@H]([C@H](C)CCCC(C)(C)O)CC[C@@H]23)C[C@@H](O)C[C@@H]1O [CALCITRIOL]
